From ChEMBL document CHEMBL2390937, “Evaluation of selective inhibitors of 11β-HSD1 for the treatment of hypertension” (Bioorg Med Chem Lett, 2013)
Active and inactive are the calls of the source. The calls are words filed in the database; no cut-off is given here.

Tests used:
Rattus norvegicus [1] = experiment: Antihypertensive activity in spontaneously hypertensive rat model assessed as reduction in heart rate at 10 mg/kg for 7 days; type: functional, organism-based; parameters: dose 10 mg/kg
Summary of the method: (§1)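 Spontaneously hypertensive rats implanted with telemetry abdominal aorta catheters and dosed daily at 10 mg/kg over 7 days. Heart rate and systolic and diastolic BP were recorded, with change from baseline compared against vehicle-treated animals.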

Mus musculus [2] = experiment: Antihypertensive activity in telemeterized wild type mouse assessed as reduction in systolic BP at 30 mg/kg/day for 11 days; type: functional
Summary of the method: (§2)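 Telemeterized 11β-HSD1 knockout mice and wild-type controls (not littermates) were dosed at 30 mg/kg/day. Systolic BP change was compared with vehicle-treated mice of each genotype, and plasma exposure was also measured.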

[3] = Ratio of drug level in brain to plasma of spontaneously hypertensive rat at 10 mg/kg; type: ADME, organism-based; parameters: dose 10 mg/kg; conditions: read-out: BPR
Summary of the method: (§3)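 Rats received 10 mg/kg and were sacrificed at peak (about 4 h) or trough (about 24 h) post dose. Total and free drug were measured in plasma, isolated brain and CSF, and the brain/plasma ratio was derived from these.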

Mus musculus [4] = experiment: Antihypertensive activity in telemeterized 11beta-HSD1 KO mouse assessed as reduction in systolic BP at 30 mg/kg/day for 11 days; type: functional; summary of the method: as §2
[5] = Drug level in spontaneously hypertensive rat CSF at 10 mg/kg measured after 24 hrs; type: ADME, organism-based, Cerebrospinal fluid; parameters: dose 10 mg/kg; conditions: read-out: Drug uptake; summary of the method: as §3
[6] = Total drug level in spontaneously hypertensive rat brain at 10 mg/kg measured after 24 hrs; type: ADME, organism-based; parameters: dose 10 mg/kg; conditions: read-out: Drug uptake; summary of the method: as §3
Brain [7] = experiment: Free drug level in spontaneously hypertensive rat brain at 10 mg/kg measured after 24 hrs; type: ADME, organism-based; parameters: dose 10 mg/kg; conditions: in vivo; summary of the method: as §3
[8] = Drug level in spontaneously hypertensive rat CSF at 10 mg/kg measured after 4 hrs; type: ADME, organism-based, Cerebrospinal fluid; parameters: dose 10 mg/kg; conditions: read-out: Drug uptake; summary of the method: as §3
Plasma [9] = experiment: Free plasma concentration in spontaneously hypertensive rat at 10 mg/kg measured after 24 hrs; type: ADME, organism-based; parameters: dose 10 mg/kg; conditions: in vivo; summary of the method: as §3
[10] = Total drug level in spontaneously hypertensive rat brain at 10 mg/kg measured after 4 hrs; type: ADME, organism-based; parameters: dose 10 mg/kg; conditions: read-out: Drug uptake; summary of the method: as §3
Brain [11] = experiment: Free drug level in spontaneously hypertensive rat brain at 10 mg/kg measured after 4 hrs; type: ADME, organism-based; parameters: dose 10 mg/kg; conditions: in vivo; summary of the method: as §3
Plasma [12] = experiment: Free plasma concentration in spontaneously hypertensive rat at 10 mg/kg measured after 4 hrs; type: ADME, organism-based; parameters: dose 10 mg/kg; conditions: in vivo; summary of the method: as §3
[13] = Plasma concentration in spontaneously hypertensive rat model at 10 mg/kg measured after 24 hrs; type: ADME, organism-based; parameters: dose 10 mg/kg; summary of the method: as §3
[14] = Plasma concentration in spontaneously hypertensive rat model at 10 mg/kg measured after 4 hrs; type: ADME, organism-based; parameters: dose 10 mg/kg; summary of the method: as §3
Rattus norvegicus [15] = experiment: Antihypertensive activity in spontaneously hypertensive rat model assessed as reduction in diastolic BP at 10 mg/kg for 7 days; type: functional, organism-based; parameters: dose 10 mg/kg; summary of the method: as §1
Rattus norvegicus [16] = experiment: Antihypertensive activity in spontaneously hypertensive rat model assessed as reduction in systolic BP at 10 mg/kg for 7 days; type: functional; summary of the method: as §1
[17] = molecular target: 11-beta-hydroxysteroid dehydrogenase 1 (Rattus norvegicus, UniProt P16232); experiment: Inhibition of rat 11beta-HSD1
[18] = tested on: 11-beta-HSD1 (Rattus norvegicus); experiment: Binding affinity to rat liver microsomal 11beta-HSD1 by radiometric competition assay
[19] = molecular target: 11-beta-HSD2 (Homo sapiens); experiment: Inhibition of human microsomal 11beta-HSD2 assessed as inhibition of […] by cell-based assay
Homo sapiens [20] = species on record: Homo sapiens; experiment: Antihypertensive activity in hypertensive patients assessed as placebo-corrected systolic BP at 6 mg/day
Homo sapiens [21] = species on record: Homo sapiens; experiment: Antihypertensive activity in hypertensive patients assessed as placebo-corrected diastolic BP at 6 mg/day
Homo sapiens [22] = species on record: Homo sapiens; experiment: Antihypertensive activity in hypertensive patients assessed as placebo-corrected systolic BP at 7 mg/day
Homo sapiens [23] = species on record: Homo sapiens; experiment: Antihypertensive activity in hypertensive patients assessed as placebo-corrected diastolic BP at 7 mg/day

11-beta-hydroxysteroid dehydrogenase 1, sequence (P16232 whole entry): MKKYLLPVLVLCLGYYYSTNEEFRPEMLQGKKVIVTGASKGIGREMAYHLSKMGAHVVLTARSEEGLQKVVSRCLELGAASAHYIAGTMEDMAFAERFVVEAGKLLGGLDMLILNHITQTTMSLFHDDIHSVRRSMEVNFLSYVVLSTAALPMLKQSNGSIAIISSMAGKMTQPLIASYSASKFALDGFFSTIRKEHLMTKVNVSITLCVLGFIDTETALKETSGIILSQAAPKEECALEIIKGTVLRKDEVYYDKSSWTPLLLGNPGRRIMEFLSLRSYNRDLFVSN

Row | Kp [3] | concentration at 24 h [5] | concentration at 24 h [6] | Drug uptake(free) (Brain [7]) | concentration at 4 h [8] | Cp(f) (Plasma [9]) | concentration at 4 h [10] | Drug uptake(free) (Brain [11]) | Cp(f) (Plasma [12]) | concentration at 24 h [13] | concentration at 4 h [14] | IC50 [17] | Ki [17] | Structure (SMILES) | Activity (Rattus norvegicus [1]) | Activity (Rattus norvegicus [15]) | Activity (Rattus norvegicus [16]) | further results
1 | > 1 | 3.4 µM | 55.4 µM | 2.4 µM | 4.4 µM | 2.4 µM | 60.5 µM | 3 µM | 2.5 µM | 25.4 µM | 25 µM | 4.5 nM | 7 nM | Cn1c(-c2ccccc2C(F)(F)F)nnc1C12CCC(c3noc(C(C)(F)F)n3)(CC1)CC2 | Active | Active | >15 mmHg | Activity (Mus musculus [2]): -8 mmHg; Activity (Mus musculus [4]): -5.8 mmHg; Bmax ([18]; tested as the 3H-labelled form): 55500 fmol/mg; IC50 [19]: 3100 nM
2 | < 1 | 0.7 µM | 0.8 µM | 0.2 µM | 2.1 µM | 2.1 µM | 3.1 µM | 1.3 µM | 8 µM | 10.2 µM | 27.7 µM | 9.1 nM | 13.1 nM | CCS(=O)(=O)CC12CCC(c3nnc(-c4ccccc4C(F)(F)F)n3C)(CC1)CC2 | Active | Active | 3 mmHg | –
3 | > 1 | 0.2 µM | 39.1 µM | 0.06 µM | 0.2 µM | 0.05 µM | 44.4 µM | 0.08 µM | 0.07 µM | 12.1 µM | 13.9 µM | – | – | Cn1c(-c2ccccc2C(F)(F)F)nnc1C12CCC(c3nc(-c4ccc(F)cc4)no3)(CC1)CC2 | Active | Active | >15 mmHg | –
4 | – | – | – | – | – | – | – | – | – | – | – | – | – | F[C@H]1C[C@](c2ccc(Cl)cc2)(c2nnc(C3CC3)n2C2CC2)C1 | – | – | – | Activity (Homo sapiens [20]): -7.9 mmHg; Activity (Homo sapiens [21]): -5.4 mmHg
5 | – | – | – | – | – | – | – | – | – | – | – | – | – | CCS(=O)(=O)CCCC12CCC(c3nnc(-c4ccccc4C(F)(F)F)n3C)(CC1)CC2 [MK-0736] | – | – | – | Activity (Homo sapiens [22]): -7.7 mmHg; Activity (Homo sapiens [23]): -4.4 mmHg
6 | – | – | – | – | – | – | – | – | – | – | – | – | – | [3H]c1cc(-c2nnc(C34CCC(c5noc(C(C)(F)F)n5)(CC3)CC4)n2C)c(C(F)(F)F)cc1[3H] | – | – | – | Kd [18]: 11 nM
7 | < 1 | 0.7 µM | 0.7 µM | 0.2 µM | 5.1 µM | 1.9 µM | 5 µM | 0.5 µM | 9.5 µM | 6 µM | 24.2 µM | 6 nM | 3.9 nM | CCS(=O)(=O)CCC12CCC(c3nnc(-c4ccccc4C(F)(F)F)n3C)(CC1)CC2 | Active | Active | 3 mmHg | –
